Laboratory results as given in ChEMBL document CHEMBL4002555, “Bioactive Pentacyclic Triterpenoids from the Leaves of Cleistocalyx operculatus” (J Nat Prod, 2016).

Key:
MCF7 = test: Cytotoxicity against human MCF7 cells after 72 hrs by MTT assay; assay type: functional, cell-based; details: MCF7, 72 h
How it was run: (§1)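 MTT growth-inhibition assay in human HepG2 hepatocellular, NCI-N87 gastric and MCF-7 breast carcinoma lines, with a doxorubicin positive control. IC50 values are means ± SD from three individual experiments; >10.0 μM was taken as noncytotoxic.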

HepG2 = test: Cytotoxicity against human HepG2 cells after 72 hrs by MTT assay; assay type: functional, cell-based; details: HepG2, 72 h; how it was run: as §1
NCI-N87 = test: Cytotoxicity against human NCI-N87 cells after 72 hrs by MTT assay; assay type: functional, cell-based; details: NCI-N87, 72 h; how it was run: as §1
RAW264.7 [1] = test: Anti-inflammatory activity in mouse RAW264.7 cells assessed as inhibition of LPS-induced TNF-alpha production at 2 uM pretreated for 1 hr followed by LPS stimulation measured after 24 hrs by ELISA relative to control; assay type: functional
How it was run: (§2)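 LPS-stimulated RAW 264.7 macrophages, with IL-6 and TNF-α production read separately. Test concentrations were 0.4, 2, 10 and 50 μM, and dexamethasone was the reference drug. Results are given as percent inhibition of cytokine production.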

RAW264.7 [2] = test: Anti-inflammatory activity in mouse RAW264.7 cells assessed as inhibition of LPS-induced TNF-alpha production at 0.4 uM pretreated for 1 hr followed by LPS stimulation measured after 24 hrs by ELISA relative to control; assay type: functional; how it was run: as §2
RAW264.7 [3] = test: Anti-inflammatory activity in mouse RAW264.7 cells assessed as inhibition of LPS-induced TNF-alpha production at 10 uM pretreated for 1 hr followed by LPS stimulation measured after 24 hrs by ELISA relative to control; assay type: functional; how it was run: as §2
RAW264.7 [4] = test: Anti-inflammatory activity in mouse RAW264.7 cells assessed as inhibition of LPS-induced IL-6 production at 10 uM pretreated for 1 hr followed by LPS stimulation measured after 24 hrs by ELISA relative to control; assay type: functional; how it was run: as §2
RAW264.7 [5] = test: Anti-inflammatory activity in mouse RAW264.7 cells assessed as inhibition of LPS-induced TNF-alpha production at 50 uM pretreated for 1 hr followed by LPS stimulation measured after 24 hrs by ELISA relative to control; assay type: functional; how it was run: as §2
RAW264.7 [6] = test: Anti-inflammatory activity in mouse RAW264.7 cells assessed as inhibition of LPS-induced IL-6 production at 2 uM pretreated for 1 hr followed by LPS stimulation measured after 24 hrs by ELISA relative to control; assay type: functional; how it was run: as §2
[7] = Cytotoxicity against mouse RAW264.7 cells assessed as growth inhibition at 10 uM after 72 hrs by MTT assay relative to control; assay type: cell-based; details: read-out: GI
RAW264.7 [8] = test: Anti-inflammatory activity in mouse RAW264.7 cells assessed as inhibition of LPS-induced IL-6 production at 50 uM pretreated for 1 hr followed by LPS stimulation measured after 24 hrs by ELISA relative to control; assay type: functional; how it was run: as §2
RAW264.7 [9] = test: Anti-inflammatory activity in mouse RAW264.7 cells assessed as inhibition of LPS-induced IL-6 production at 0.4 uM pretreated for 1 hr followed by LPS stimulation measured after 24 hrs by ELISA relative to control; assay type: functional; how it was run: as §2
[10] = Cytotoxicity against mouse RAW264.7 cells assessed as growth inhibition at 50 uM after 72 hrs by MTT assay relative to control; assay type: cell-based; details: read-out: GI

SMILES | IC50 (MCF7) [µM] | IC50 (HepG2) [µM] | IC50 (NCI-N87) [µM] | inhibition at 2 µM (RAW264.7 [1]) [%] | inhibition at 0.4 µM (RAW264.7 [2]) [%] | inhibition at 10 µM (RAW264.7 [3]) [%] | inhibition at 10 µM (RAW264.7 [4]) [%] | inhibition at 50 µM (RAW264.7 [5]) [%] | inhibition at 2 µM (RAW264.7 [6]) [%] | inhibition at 72 h, 10 µM [7] [%] | inhibition at 50 µM (RAW264.7 [8]) [%] | inhibition at 0.4 µM (RAW264.7 [9]) [%] | inhibition at 72 h, 50 µM [10] [%]
C[C@H]1[C@H](C)CC[C@]2(C(=O)O)CC[C@]3(C)C(=CC[C@@H]4[C@@]5(C)CC[C@H](O)C(C)(C)[C@@H]5CC[C@]43C)[C@H]12 [URSOLIC ACID] | 6.6 | > 10 | 4.2 |  |  |  |  |  |  |  |  |  | 
C[C@H]1[C@H](C)CC[C@]2(C(=O)O)CC[C@]3(C)C(=C[C@@H](O)[C@@H]4[C@@]5(C)C[C@@H](O)[C@H](O)[C@@](C)(CO)[C@@H]5CC[C@]43C)[C@H]12 | > 10 | > 10 | > 10 | < 50 | < 50 | < 50 | < 50 | < 50 | < 50 | < 5 | < 50 | < 50 | 
COC(=O)[C@@]12CC[C@]3(C(=O)O)[C@H](CC[C@@H]4[C@@]5(C)CC[C@H](O)C(C)(C)[C@@H]5CC[C@]43C)[C@@H]1[C@@H](C)C(C)=C[C@H]2O | > 10 | > 10 | > 10 | < 50 | < 50 | < 50 | < 50 | < 50 | < 50 | < 5 | < 50 | < 50 | 
COc1cccc2c1C(=O)c1c(O)c3c(c(O)c1C2=O)C[C@@](O)(C(=O)CO)C[C@@H]3O[C@H]1C[C@H](N)[C@H](O)[C@H](C)O1 [DOXORUBICIN] |  |  | 1.6 |  |  |  |  |  |  |  |  |  | 
CC1=CC[C@]2(C(=O)O)CC[C@]3(C)[C@H](CC[C@@H]4[C@@]5(C)CC[C@H](O)C(C)(C)[C@@H]5CC[C@]43C)[C@H]2[C@@H]1C | 4.3 | 1.9 | 2.4 |  |  |  |  |  |  |  |  |  | 
C=C1CC[C@]2(C(=O)O)CC[C@]3(C)C(=C[C@@H](O)[C@@H]4[C@@]5(C)C[C@@H](O)[C@H](O)[C@@](C)(CO)[C@@H]5CC[C@]43C)[C@@H]2[C@H]1C | > 10 | > 10 | > 10 | < 50 | < 50 | < 50 | < 50 | < 50 | < 50 | < 5 | < 50 | < 50 | 
C=C1CC[C@]2(C(=O)O)CC[C@]3(C)C(=CC[C@@H]4[C@@]5(C)C[C@@H](O)[C@H](O)[C@@](C)(CO)[C@@H]5CC[C@]43C)[C@@H]2[C@H]1C [ACTINIDIC ACID] | > 10 | > 10 | > 10 | < 50 | < 50 | < 50 | < 50 | < 50 | < 50 | < 5 | < 50 | < 50 | 
CC1(C)CC[C@]2(C(=O)O)CC[C@]3(C)C(=C[C@@H](O)[C@@H]4[C@@]5(C)C[C@@H](O)[C@H](O)[C@@](C)(CO)[C@@H]5CC[C@]43C)[C@@H]2C1 | > 10 | > 10 | > 10 | 53.7 |  | 57.7 | 69.9 | 65.6 | 68.1 |  | 74.9 |  | < 5
CC1(C)CC[C@]2(C(=O)O)CC[C@]3(C)C(=CC[C@@H]4[C@@]5(C)C[C@@H](O)[C@H](O)C(C)(C)[C@@H]5CC[C@]43C)[C@@H]2C1 [MASLINIC ACID] | > 10 | > 10 | > 10 | < 50 | < 50 | < 50 | < 50 | < 50 | < 50 | < 5 | < 50 | < 50 | 
